Source: ChEMBL document CHEMBL1275335, “Design and synthesis of 2-arylbenzimidazoles and evaluation of their inhibitory effect against Chlamydia pneumoniae” (J Med Chem, 2010)
≈ marks a conversion by molar mass, not a printed value. Calls of active or inactive are those of the source. No cut-off for these calls is given here.

Experiments:
Chlamydia pneumoniae [1] = experiment: Antibacterial activity against Chlamydia pneumoniae CWL029 infected in human HL cells assessed as inhibition of bacterial growth at 10 uM after 72 hrs by TR-FIA method; assay type: functional
Procedure, shortened: (§1)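 HL cells were seeded at 6×10^4/well in RPMI 1640 with 7.5% FBS, 2 mM glutamine and gentamicin, then infected 24 h later with CWL-029 at MOI 0.2 plus 0.5 μg/mL cycloheximide and centrifuged 1 h. Compounds were added in six replicates for 72 h at 37 C. After methanol fixation, wells were labelled with europium-conjugated chlamydial antibody (100 ng/mL, 30 min, 37 C) and read by time-resolved fluorescence; rifampicin 0.012 μM served as control.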

[2] = Cytotoxicity against human HL cells assessed as cell viability at 10 uM after 72 hrs by celltiter-glo analysis; assay type: cell-based; conditions: read-out: Activity
Procedure, shortened: (§2)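 After 72 h, viability was measured as intracellular ATP by CellTiter-Glo luminescence after partial medium replacement. Results are expressed as a percentage of cells given DMSO-adjusted medium.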

Staphylococcus aureus = experiment: Antibacterial activity against Staphylococcus aureus ATCC 25923 assessed as inhibition of bacterial growth at 50 uM after 18 hrs by photometric method; assay type: functional
Procedure, shortened: (§3)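 Bacteria were dispensed with 0.01% resazurin and compound, reaching a final 50 μM; ampicillin 25 μM was the control. After 18 h at 37 C, resazurin was read photometrically at 600 nm.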

Escherichia coli = experiment: Antibacterial activity against Escherichia coli ATCC 25922 assessed as inhibition of bacterial growth at 50 uM after 18 hrs by photometric method; assay type: functional, organism-based; procedure, shortened: as §3
HL = experiment: Cytotoxicity against human HL cells at 2.5 uM after 72 hrs by celltiter-glo analysis; assay type: cell-based; procedure, shortened: as §2
Chlamydia pneumoniae [3] = experiment: Antibacterial activity against Chlamydia pneumoniae CV6 infected in human Hep2 cells assessed as minimal chlamydiocidal activity after 72 hrs by fluorescence assay; assay type: functional, HEp-2; conditions: CV6, 72 h
Procedure, shortened: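 CV-6 was grown in HEp-2 cells under 2-fold compound dilutions (MEM, cycloheximide 1 μg/mL, 72 h, 35 C). Drug medium was then removed, wells washed with PBS pH 7.4 and fed drug-free medium. Monolayers were disrupted, passed onto fresh monolayers, incubated and stained with fluorescein anti-LPS mAb. MCC is the lowest concentration giving no IFU in the antibiotic-free passage; run in duplicate.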

Chlamydia pneumoniae [4] = experiment: Chlamydiostatic activity against Chlamydia pneumoniae CV6 infected in human Hep2 cells after 72 hrs by fluorescence assay; assay type: functional, HEp-2; conditions: CV6, 72 h
Procedure, shortened: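 Confluent HEp-2 monolayers on coverslips were centrifuged with C. pneumoniae CV-6 (10^3 IFU/mL; 1700g, 45 min, 35 C). Medium was replaced with MEM containing cycloheximide 1 μg/mL and serial 2-fold compound dilutions. After 72 h at 35 C, 5% CO2, inclusions were stained with fluorescein-conjugated anti-Chlamydia LPS mAb. MIC is the lowest concentration with no IFU; titrations were run in duplicate.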

Chlamydia pneumoniae [5] = experiment: Antibacterial activity against Chlamydia pneumoniae CWL029 infected in human HL cells after 72 hrs by TR-FIA method; assay type: functional, cell-based; conditions: in the assay text read “immunofluorescence method” for “TR-FIA method”; procedure, shortened: as §1

| SMILES | inhibition at 10 µM (Chlamydia pneumoniae [1]) | viability at 72 h, 10 µM [2] | growth inhibition (GI) (Staphylococcus aureus) | growth inhibition (GI) (Escherichia coli) | Activity (HL) | MCC (Chlamydia pneumoniae [3]) | MIC (Chlamydia pneumoniae [4]) | inhibition of growth at 50 µM (Staphylococcus aureus; ATCC 25923, 18 h, read-out: GI) | IC50 (Chlamydia pneumoniae [5]) |
| --- | --- | --- | --- | --- | --- | --- | --- | --- | --- |
| O=C(Nc1cccc(-c2nc3ccccc3o2)c1)c1cccs1 | 61% | 94% |  |  |  |  |  |  |  |
| COc1cccc(C(=O)Nc2cccc(-c3nc4ccccc4[nH]3)c2)c1 | 98% | 97% | inactive | inactive |  |  |  |  |  |
| O=C(Nc1cccc(-c2nc3ccccc3[nH]2)c1)C1CCCCC1 | 100% | 94% | inactive | inactive | Non-toxic | 24.5 µM | 24.5 µM (≈ 7.83 µg/mL) |  |  |
| Cc1cccc2[nH]c(-c3cccc(NC(=O)c4cccs4)c3)nc12 | 89% | 102% | inactive | inactive |  |  |  |  |  |
| O=C(Nc1cccc(-c2nc3ccccc3[nH]2)c1)c1cscn1 | 39% | 98% | inactive | inactive |  |  |  |  |  |
| O=C(Nc1cccc(-c2nc3ccccc3[nH]2)c1)c1cccc(C(F)(F)F)c1 | 99% | 69% |  | inactive | Non-toxic | 50.4 µM | 3.2 µM (≈ 1.22 µg/mL) | 85% | 3 µM |
| COc1ccc2[nH]c(-c3cccc(NC(=O)c4cccs4)c3)nc2c1 | 74% | 98% | inactive | inactive |  |  |  |  |  |
| Cc1ccc2[nH]c(-c3cccc(NC(=O)c4cccs4)c3)nc2c1 | 99% | 95% | inactive | inactive | Non-toxic | 12.6 µM | 12.6 µM (≈ 4.2 µg/mL) |  |  |
| COC(=O)c1cccc(C(=O)Nc2cccc(-c3nc4ccccc4[nH]3)c2)c1 | 99% | 99% | inactive | inactive |  |  |  |  |  |
| O=C(Cc1cccs1)Nc1cccc(-c2nc3ccccc3[nH]2)c1 | 70% | 107% | inactive | inactive |  |  |  |  |  |
| COc1ccccc1C(=O)Nc1cccc(-c2nc3ccccc3[nH]2)c1 | 0% | 107% | inactive | inactive |  |  |  |  |  |
| O=C(Nc1cccc(-c2nc3ccccc3[nH]2)c1)c1cccc(F)c1 | 58% | 101% | inactive | inactive |  |  |  |  |  |
| O=C(Nc1cccc(-c2nc3cc(Cl)ccc3[nH]2)c1)c1cccs1 | 89% | 92% | inactive | inactive | Non-toxic | > 196 µM | 196 µM (≈ 69.4 µg/mL) |  |  |
| O=C(Nc1cccc(-c2ncc[nH]2)c1)c1ccsc1 | 0% | 133% |  |  |  |  |  |  |  |
| O=C(Nc1ccc(-c2nc3ccccc3[nH]2)cc1)c1cccs1 | 0% | 96% | inactive | inactive |  |  |  |  |  |
| O=C(Nc1cccc(-c2nc3ccccc3[nH]2)c1)c1ccccc1 | 99% | 98% | inactive | inactive |  |  |  |  |  |
| CC(C)(C)C(=O)Nc1cccc(-c2nc3ccccc3[nH]2)c1 | 0% | 98% | inactive | inactive |  |  |  |  |  |

| SMILES | inhibition at 10 µM (Chlamydia pneumoniae [1]) | viability at 72 h, 10 µM [2] | growth inhibition (GI) (Staphylococcus aureus) | growth inhibition (GI) (Escherichia coli) | Activity (HL) | MCC (Chlamydia pneumoniae [3]) | MIC (Chlamydia pneumoniae [4]) | inhibition of growth at 50 µM (Staphylococcus aureus; ATCC 25923, 18 h, read-out: GI) | IC50 (Chlamydia pneumoniae [5]) |
| --- | --- | --- | --- | --- | --- | --- | --- | --- | --- |
| Cc1ccccc1C(=O)Nc1cccc(-c2nc3ccccc3[nH]2)c1 | 99% | 90% | inactive | inactive | Non-toxic | 24.5 µM | 6.1 µM (≈ 2 µg/mL) |  |  |
| O=C(Nc1cccc(-c2nc3ccccc3[nH]2)c1)c1ccsc1 | 68% | 98% | inactive | inactive | Non-toxic | > 196 µM | > 196 µM |  |  |
| Cc1cccc(C(=O)Nc2cccc(-c3nc4ccccc4[nH]3)c2)c1 | 98% | 99% | inactive | inactive | Non-toxic | 3.2 µM | 3.2 µM (≈ 1.05 µg/mL) |  | 2 µM |
| O=C(Nc1cccc(-c2nc3ccccc3[nH]2)c1)c1ccoc1 | 78% | 101% | inactive | inactive |  |  |  |  |  |
| O=C(Nc1cccc(-c2nc3ccccc3[nH]2)c1)c1ccccc1C(F)(F)F | 96% | 80% | inactive | inactive |  |  |  |  |  |
| Cn1cccc1C(=O)Nc1cccc(-c2nc3ccccc3[nH]2)c1 | 80% | 104% | inactive | inactive |  |  |  |  |  |
| CC[C@H]1OC(=O)[C@H](C)[C@@H](O[C@H]2C[C@@](C)(OC)[C@@H](O)[C@H](C)O2)[C@H](C)[C@@H](O[C@@H]2O[C@H](C)C[C@H](N(C)C)[C@H]2O)[C@](C)(O)C[C@@H](C)C(=O)[C@H](C)[C@@H](O)[C@]1(C)O [ERYTHROMYCIN] |  |  |  |  |  | 0.17 µM | 0.17 µM (≈ 0.125 µg/mL) |  |  |
| Cc1c(NC(=O)c2cccs2)cccc1-c1nc2ccccc2[nH]1 | 59% | 87% | inactive | inactive |  |  |  |  |  |
| O=S(=O)(Nc1cccc(-c2nc3ccccc3[nH]2)c1)c1ccccc1 | 0% | 77% | inactive | inactive |  |  |  |  |  |
| COc1ccc2[nH]c(-c3cccc(NC(=O)c4ccsc4)c3)nc2c1 | 73% | 95% | inactive | inactive | Non-toxic | 12.6 µM | 12.6 µM (≈ 4.4 µg/mL) |  |  |
| O=C(Nc1cccc(-c2nc3ccccc3[nH]2)c1)c1cccs1 | 89% | 98% | inactive | inactive | Non-toxic | > 196 µM | 196 µM (≈ 62.6 µg/mL) |  |  |
| COc1ccc(-c2nc3ccccc3[nH]2)cc1NC(=O)c1cccs1 | 52% | 101% | inactive | inactive |  |  |  |  |  |
| Cn1c(-c2cccc(NC(=O)c3cccs3)c2)nc2ccccc21 | 0% | 102% | inactive | inactive |  |  |  |  |  |
| O=C(Nc1cccc(-c2nc3ccccc3[nH]2)c1)c1cccc(Cl)c1 | 94% | 106% | inactive | inactive |  |  |  |  |  |
| CC(=O)Nc1cccc(-c2nc3ccccc3[nH]2)c1 | 0% | 100% | inactive | inactive |  |  |  |  |  |
| O=C(Nc1cccc(-c2ncc[nH]2)c1)c1cccs1 | 0% | 115% |  |  |  |  |  |  |  |
| O=C(Nc1cccc(-c2nc3ccccc3[nH]2)c1)c1ccco1 | 45% | 98% | inactive | inactive |  |  |  |  |  |
